According to ChEMBL document CHEMBL1153547, “Rifampin inhibits prostaglandin E2 production and arachidonic acid release in human alveolar epithelial cells” (Antimicrob Agents Chemother, 2007):
Calls of active or inactive are those of the source. The calls are words filed in the database; no cut-off is given here.

How the values were obtained:
A549 [1] = assay: Immunomodulatory effect in human A549 cells assessed as reduction in IL-1-beta-induced [3H]arachidonic acid release measured after 4 hrs of IL1-beta challenge by liquid scintillation counting; assay type: functional, cell-based
In short: (§1)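 A549 cells (2 x 10^6 per 3-cm plate), grown 24 h, labeled 4 h with [3H]AA at 0.5 µCi/ml in serum-free medium, then washed five times. Incubated in serum-free medium with 1 mg/ml BSA plus IL-1ß (1 ng/ml) ± rifampin, or rifampin alone, or medium alone, for 4 h unless another time is stated. Supernatant counted by liquid scintillation. Release given as % of incorporated label. Inhibition = 100 x [(IL-1ß – medium) – (IL-1ß+rif – rif alone)]/(IL-1ß – medium).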

A549 [2] = assay: Inhibition of IL-1-beta-induced COX2 expression in human A549 cells at 50 ug/ml measured after 24 hrs of IL1-beta challenge by Western blot analysis; assay type: functional, cell-based
In short: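 A549 cells (2 x 10^6 per 3-cm dish) grown 24 h, then 24 h in serum- and antibiotic-free medium. Treated with IL-1ß (1 ng/ml) ± rifampin (50 µg/ml) for 24 h, then lysed in SDS buffer and denatured at 95°C. Blocked in 5% milk/TBST, then rabbit anti-COX-2 (1:1,000) overnight at 4°C. HRP secondary used and detected by ECL, with β-actin as comparator and densitometry.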

A549 [3] = assay: Immunomodulatory effect in human A549 cells assessed as reduction in IL-1-beta-induced [3H]arachidonic acid release at 10 to 100 ug/ml measured after 4 hrs of IL1-beta challenge by liquid scintillation counting; assay type: functional, cell-based; in short: as §1
A549 [4] = assay: Immunomodulatory effect in human A549 cells assessed as reduction in IL-1-beta-induced PGE2 formation at 100 ug/ml after 48 hrs by enzyme immunoassay; assay type: functional, cell-based
In short: (§2)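 A549 cells seeded at 1.5 x 10^5/well and grown 24 h, then held overnight in serum- and antibiotic-free medium. Cells exposed to IL-1ß (1 ng/ml) with or without rifampin (10 to 100 µg/ml) in fresh medium for 48 h, with DMSO vehicle at most 0.1%. Cleared supernatants stored at –70°C. PGE2 measured by enzyme immunoassay, triplicate wells.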

A549 [5] = assay: Immunomodulatory effect in human A549 cells assessed as reduction in IL-1-beta-induced [3H]arachidonic acid release at 50 ug/ml measured after 6 hrs of IL1-beta challenge by liquid scintillation counting; assay type: functional; design: scale not given: the % may be the effect or the level left; in short: as §1
A549 [6] = assay: Immunomodulatory effect in human A549 cells assessed as reduction in IL-1-beta-induced [3H]arachidonic acid release at 50 ug/ml measured after 19 hrs of IL1-beta challenge by liquid scintillation counting; assay type: functional; design: scale not given: the % may be the effect or the level left; in short: as §1
A549 [7] = assay: Immunomodulatory effect in human A549 cells assessed as reduction in basal release of [3H]arachidonic acid at 50 ug/ml up to 19 hrs by liquid scintillation counting; assay type: functional; design: scale not given: the % may be the effect or the level left
In short: (§3)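 A549 cells prelabeled 4 h with [3H]AA at 0.5 µCi/ml, washed, then kept in serum-free medium with 1 mg/ml BSA, alone or with rifampin, with sampling at set times. Supernatant radioactivity counted by liquid scintillation and given as % of incorporated label. Incorporation estimated by subtracting supernatant counts after labeling from the radioactivity added. Two independent experiments, n = 5 per group.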

A549 [8] = assay: Immunomodulatory effect in human A549 cells assessed as inhibition of Ca2+ ionophore A23187 stimulated-[3H]arachidonic acid release measured after 2 hrs of A23187 challenge by liquid scintillation counting; assay type: functional
A549 [9] = assay: Immunomodulatory effect in human A549 cells assessed as reduction in IL-1-beta-induced PGE2 formation at 25 ug/ml after 48 hrs by enzyme immunoassay; assay type: functional; design: scale not given: the % may be the effect or the level left; in short: as §2
A549 [10] = assay: Immunomodulatory effect in human A549 cells assessed as reduction in basal release of [3H]arachidonic acid at 50 ug/ml up to 2 hrs by liquid scintillation counting; assay type: functional; design: scale not given: the % may be the effect or the level left; in short: as §3
A549 [11] = assay: Immunomodulatory effect in human A549 cells assessed as inhibition of Ca2+ ionophore A23187 stimulated-[3H]arachidonic acid release measured after 4 hrs of A23187 challenge by liquid scintillation counting; assay type: functional
A549 [12] = assay: Immunomodulatory effect in human A549 cells assessed as reduction in IL-1-beta-induced [3H]arachidonic acid release at 50 ug/ml measured after 2 hrs of IL1-beta challenge by liquid scintillation counting; assay type: functional; design: scale not given: the % may be the effect or the level left; in short: as §1
A549 [13] = assay: Immunomodulatory effect in human A549 cells assessed as reduction in spontaneous release of [3H]arachidonic acid by liquid scintillation counting; assay type: functional, cell-based; in short: as §3
A549 [14] = assay: Immunomodulatory effect in human A549 cells assessed as inhibition of Ca2+ ionophore A23187 stimulated-[3H]arachidonic acid release measured after 45 mins of A23187 challenge by liquid scintillation counting; assay type: functional, cell-based
[15] = Drug level in serum at 600 mg; assay type: ADME, cell-free
A549 [16] = assay: Immunomodulatory effect in human A549 cells assessed as reduction in IL-1-beta-induced PGE2 formation at 50 ug/ml after 48 hrs by enzyme immunoassay; assay type: functional; design: scale not given: the % may be the effect or the level left; in short: as §2
A549 [17] = assay: Cytotoxicity against human A549 cells assessed as cell viability by neutral red uptake assay; assay type: cell-based
In short: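 A549 cells in 96-well plates, after treatment, given neutral red at 0.05% final in fresh medium for 1 h. Cells washed with cold PBS containing Ca2+ and Mg2+, then dye extracted with Sorenson's citrate buffer-ethanol. Absorbance read at 540 nm. Viability taken as the absorbance ratio of treated to untreated cells.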

Drug uptake [15]: 10 µg/mL
SMILES: CO[C@H]1/C=C/O[C@@]2(C)Oc3c(C)c(O)c4c(O)c(c(/C=N/N5CCN(C)CC5)c(O)c4c3C2=O)NC(=O)/C(C)=C\C=C\[C@H](C)[C@H](O)[C@@H](C)[C@@H](O)[C@@H](C)[C@H](OC(C)=O)[C@@H]1C [RIFAMPIN]
Activity (A549 [1]): Dose-dependent effect
inhibition (A549 [2]): inactive
Activity (A549 [3]): Active
Activity (A549 [4]): Dose-dependent effect
Activity (A549 [5]): 79%
Activity (A549 [6]): 95%
Activity (A549 [7]): 34%
inhibition (INH) (A549 [8]): 5.5%
Activity (A549 [9]): 45%
Activity (A549 [10]): 47%
inhibition (INH) (A549 [11]): 8.3%
Activity (A549 [12]): 53%
Activity (A549 [13]): Dose-dependent effect
inhibition (A549 [14]): inactive
Activity (A549 [16]): 59%
Activity (A549 [17]): Non-toxic
